Compounds with a hit are over-represented: about 1.8% of the library has one in this group of screens.
MC4R ag barr: MC4R agonists recruiting beta-arrestin, primary screen, cell-based, luminescence, agonist arm of biased-ligand search; AID 540308, 2011; U2OS MC4R beta-arrestin complementation; percent of melanotan II response, DMSO zero; 0.98% of 360,000 active; activation, % at 8.9 µM; Melanocortin receptor 4 (Homo sapiens), P32245;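 active means activation above a per-plate cutoff, the mean activation of sample wells on that plate plus 3 SD, cut at about 8% in these data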
AI-2 QS mod: Vibrio harveyi AI-2 quorum sensing modulators, primary screen, JMH597 strain, luminescence/OD600 ratio. Vibrio harveyi JMH597 AI-2 luminescence/OD600 ratio, 9 h; active compounds read low; strain lacks LuxN and CqsS sensors; 0 = neutral-control median. 0.4% of 300,000 active. activity change, % at 7.5 µM; in the data active means activity change below about -75%, passing the limit was not always enough;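 further: luminescence divided by OD600 gain over 9 h not by final OD600 alone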
NTR1 ag: agonists of human NTR1, primary screen, imaging, U2OS cells, beta-arrestin-GFP, high content; NTR1-U2OS beta-arrestin-GFP spot imaging, agonist mode; activation, % at 20 µM; 0.17% of 330,000 active;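 active means activation at or above 40% of the spot to cytoplasm intensity ratio, with at least 20 cells analyzed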;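 further: 0% = DMSO without peptide and 100% = 100 nM NTR1 peptide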
Target sequence (P30989 whole entry, looked up): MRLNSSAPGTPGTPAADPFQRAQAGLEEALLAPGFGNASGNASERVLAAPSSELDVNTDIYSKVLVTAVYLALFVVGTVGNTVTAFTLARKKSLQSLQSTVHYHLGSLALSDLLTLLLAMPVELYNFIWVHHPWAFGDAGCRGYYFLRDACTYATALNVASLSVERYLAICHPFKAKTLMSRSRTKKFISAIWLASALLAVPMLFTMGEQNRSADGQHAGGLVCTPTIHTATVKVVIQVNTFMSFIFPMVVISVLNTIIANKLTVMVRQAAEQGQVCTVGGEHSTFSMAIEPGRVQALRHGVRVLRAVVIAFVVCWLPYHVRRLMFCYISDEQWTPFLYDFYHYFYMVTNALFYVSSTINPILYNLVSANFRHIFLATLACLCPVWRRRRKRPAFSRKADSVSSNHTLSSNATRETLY
MC4R antag cAMP: MC4R antagonists of cAMP signaling, primary screen, cell-based, TR-FRET, antagonist arm of biased-ligand search. Melanocortin receptor 4 (Homo sapiens), P32245. MC4R-expressing cells, MTII-stimulated cAMP, LANCE TR-FRET. inhibition, % at 6.5 µM. 0.48% of 360,000 active;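 active means inhibition above its plate's cutoff, the mean of tested wells on that plate plus 3 SD, cut at about 29% in these data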;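 further: 0% = Melanotan II alone and 100% = Melanotan II plus saturating MCL0020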
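Assay system: U2OS-MC4R stable cell line; Also added: Melanotan II; Technique: Eu-cAMP/anti-cAMP TR-FRET, emission 671 nm; Times: 30-min compound, 1-h challenge, 1-h detection, room temperature.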
JMH597 growth rt: Vibrio harveyi growth inhibition, confirmation, counter-screen for AI-2 quorum sensing project, JMH597 strain, OD600 absorbance | shares compounds with AI-2 QS mod | 9 h; lacks LuxN and CqsS sensors | growth inhibition, % at 7.5 µM | 1% of 750 active | AID 2726, 2010;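 active means every replicate shows growth inhibition above 50%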
BB721 lum counter: luminescence inhibition in constitutive-on V. harveyi, confirmation, counter-screen for LuxS inhibitor project, strain BB721, luminescence readout | shares compounds with AI-2 QS mod | inhibition, % at 7.5 µM | Vibrio harveyi BB721 luminescence, 9 h | 95% of 750 active;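 active means inhibition above about 80% in every replicate, not just on average, limit read from the data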
BB721 growth rt: growth inhibition of V. harveyi BB721, confirmation, cytotoxicity control for AI-2 quorum sensing inhibitors, strain BB721, absorbance OD600. AID 2728, 2010. Vibrio harveyi BB721 growth, 9 h. 3% of 750 active. growth inhibition, % at 7.5 µM. shares compounds with AI-2 QS mod;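 active means every replicate shows growth inhibition above 50%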
AI-2 QS JMH597: Vibrio harveyi AI-2 signaling luminescence modulation – JMH597 strain, confirmation; shares compounds with AI-2 QS mod; Vibrio harveyi JMH597 AI-2 quorum sensing luminescence, 9 h; luxN and CqsS knockout, AI-2 only; inhibition, % at 7.5 µM; 97% of 750 active;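 active means every replicate shows more than 75% inhibition of signal versus neutral control wells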
Starred values were filed as active, the others as inactive; ? = inconclusive; . = no result given.

SMILES	MC4R ag barr	AI-2 QS mod	NTR1 ag	MC4R antag cAMP	JMH597 growth rt	BB721 lum counter	BB721 growth rt	AI-2 QS JMH597
CCCCc1cc(=O)oc2cc(C)cc(OCC(=O)NCc3ccccn3)c12	-2	12	2	15	.	.	.	.
CCCc1nnc(NC(=O)Cn2cnc3ccccc3c2=O)s1	-2	-86*	0	1	14	96*	15	96*
CC(=O)Nc1ccc(C(=O)OCc2ccc(Br)cc2)cc1	1	-89*	1	0	10	96*	?	95*
CCOC(=O)c1nn(-c2ccc(C)cc2)cc1C(=O)c1ccccc1	0	-60	0	3	.	.	.	.
CS(=O)(=O)Cc1ccc(C(=O)NC2CCSc3ccccc32)cc1 (stereo not given)	-2	.	1	21	.	.	.	.
O=C(Nc1ccc(Nc2ccccc2)cc1)c1cccc(F)c1	-2	-77*	7	-5	13	86*	1	90*
CCN(CC)S(=O)(=O)c1ccc(NC(=O)Cn2c(=O)sc3ccccc32)cc1	0	-82*	-1	7	17	91*	18	94*
Cc1ccc(O)c(NC(=O)c2onc(C)c2Cl)c1	-1	1	-1	-2	.	.	.	.
CCOc1ccc(NS(=O)(=O)c2ccc(N)cc2)cc1	-3	?	-2	-3	34	99*	2	100*
O=C(NCc1ccccn1)c1nc(Cn2cc([N+](=O)[O-])cn2)no1	-1	24	0	-2	.	.	.	.
CCOC(=O)C1(C)CCCN1C(=O)c1c(F)cccc1F (stereo not given)	-1	.	.	3	.	.	.	.
COc1ccc(CC(=O)Nc2ccc(S(=O)(=O)NCC3CCCO3)cc2)cc1 (stereo not given)	1	-93*	1	1	31	99*	-34	100*
O=C(NCc1ccco1)c1ccc(Cn2cc([N+](=O)[O-])cn2)o1	1	28	0	-4	.	.	.	.
NS(=O)(=O)c1cccc(NC(=O)Cn2cnc3ccccc3c2=O)c1	1	-85*	-1	14	18	93*	-3	95*
Cc1cccc(-c2noc(CCc3ccccc3)n2)c1	4	-78*	2	-2	17	94*	0	96*
Cc1cccc(NC(=O)CN2C(=O)NC(C)(c3ccc4c(c3)OCO4)C2=O)c1 (stereo not given)	-2	-87*	-2	5	-5	88*	4	92*
COc1ccc(CN=Cc2c(O)[nH]c3ccccc23)cc1	0	-90*	-1	15	22	96*	3	97*
COc1ccc(NC(=O)c2oc3ccccc3c2NC(=O)C2CC2)c(OC)c1	3	26	16	-1	.	.	.	.
CCCSc1nsc(NC(=O)c2cccnc2OCC)n1	-2	-95*	8	0	69	100*	-25	100*
COc1ccc2nc3sc(C(=O)N4CCN(C)CC4)cc3cc2c1	-1	-86*	-1	-1	6	89*	-2	93*
Cc1cc(NC(=O)COC(=O)c2ccccc2O)no1	1	.	1	8	.	.	.	.

From PubChem BioAssay
